Assay results gathered from unrelated publications.
Compare with care: the assays were run in different laboratories. pIC50, pKd, pKi: −log10 of the molar value.
CA9: Carbonic anhydrase 9 (CA9, Homo sapiens, UniProt Q16790)
GUK1: GUK1 (Homo sapiens, UniProt Q16774)
ART1: ART1 (Homo sapiens, UniProt P52961)
PADI4: Protein-arginine deiminase type-4 (PADI4, Homo sapiens, UniProt Q9UM07)

For `N#CSCc1cc(=O)oc2cc(O)ccc12`, the pKi was 7.56 (CA9; enzyme activity, inhibitor, stopped-flow).
For `Nc1nc2c(ncn2[C@@H]2O[C@H](COP(=O)(O)O)[C@@H](O)[C@H]2O)c(=O)[nH]1`, the pKd was 4.41 (GUK1; binding, ITC).
`Nc1ncnc2c1ncn2[C@@H]1O[C@H](COP(=O)(O)OP(=O)(O)OC[C@H]2OC(O)[C@H](O)[C@@H]2O)[C@@H](O)[C@H]1O` (some centres unmarked) has a pKi of 2.31 (ART1; enzyme activity, inhibitor, fluorescence).
For `O=C(O)CCc1ccccc1`, the pKd was 2.68 (Inward rectifier potassium channel 2 (KCNJ2, Homo sapiens, UniProt P63252); binding, MST).
With `O=C(NCc1cn(-c2ccc([N+](=O)[O-])cc2)nn1)c1ccc(=O)oc1` the pKi was 5.12 (CA9; enzyme activity, inhibitor, stopped-flow).
The pKd of `Nc1ncnc2c1ncn2[C@@H]1O[C@H](CO[P@](=O)(O)O[P@](=O)(O)O[P@@](=O)(O)S)[C@@H](O)[C@H]1O` is reported as 4.40 (GUK1; binding, ITC).
`O=C(OCc1cn(-c2ccc(Cl)cc2)nn1)c1ccc(=O)oc1` gave a pKi of 4.66 (CA9; enzyme activity, inhibitor, stopped-flow).
With `Cc1cc(C)nc(Nc2ccc(C(=O)N[C@@H](CCCNC(=N)CCl)C(=O)NCc3ccccc3)cn2)c1` the pIC50 was 5.99 (PADI4; enzyme activity, inhibitor, fluorescence; with preincubation).
The pKi of `NC(=O)c1cccnc1` is reported as 2.08 (ART1; enzyme activity, inhibitor, fluorescence).
`CN(C)c1ccc2cc(C(=O)N[C@@H](CCCN=C(N)CCl)C(=O)NCc3ccccc3)ccc2c1` gave a pIC50 of 5.54 (PADI4; enzyme activity, inhibitor, fluorescence; with preincubation).
For `Cc1ccc(-n2cc(CNC(=O)c3ccc(=O)oc3)nn2)cc1`, the pKi was 4.84 (CA9; enzyme activity, inhibitor, stopped-flow).
`CC[C@H](C)[C@H](NC(=O)[C@H](CCC(=O)O)NC(=O)[C@H](CO)NC(=O)[C@@H](NC(=O)[C@@H](N)CO)C(C)C)C(=O)N[C@@H](CCC(N)=O)C(=O)N[C@@H](CC(C)C)C(=O)N[C@@H](CCSC)C(=O)N[C@@H](Cc1cnc[nH]1)C(=O)N[C@@H](CC(N)=O)C(=O)N[C@@H](CC(C)C)C(=O)NCC(=O)N[C@@H](CCCCN)C(=O)N[C@@H](Cc1cnc[nH]1)C(=O)N[C@@H](CC(C)C)C(=O)N[C@@H](CC(N)=O)C(=O)N[C@@H](CO)C(=O)N[C@@H](CCSC)C(=O)N[C@@H](CCC(=O)O)C(=O)N[C@@H](CCCNC(=N)N)C(=O)N[C@H](C(=O)N[C@@H](CCC(=O)O)C(=O)N[C@@H](Cc1c[nH]c2ccccc12)C(=O)N[C@@H](CC(C)C)C(=O)N[C@@H](CCCNC(=N)N)C(=O)N[C@@H](CCCCN)C(=O)N[C@@H](CCCCN)C(=O)N[C@@H](CC(C)C)C(=O)N[C@@H](CCC(N)=O)C(=O)N[C@@H](CC(=O)O)C(=O)N[C@H](C(=O)N[C@@H](Cc1cnc[nH]1)C(=O)N[C@@H](CC(N)=O)C(=O)N[C@@H](Cc1ccccc1)C(N)=O)C(C)C)C(C)C` gave a pKd of 5.79 (Albumin (ALB, Bos taurus, UniProt P02769); binding, BLI).
`N=C(CCl)NCCC[C@H](NC(=O)c1cnc2cc(Br)ccc2c1)C(=O)NCc1ccccc1` has a pIC50 of 6.39 (PADI4; enzyme activity, inhibitor, fluorescence; with preincubation).
For `N#CSCCCCOc1ccc2c(-c3ccccc3)cc(=O)oc2c1`, the pKi was 6.59 (CA9; enzyme activity, inhibitor, stopped-flow).
